Measurements: ChEMBL document CHEMBL1629579, “Correlating echinocandin MIC and kinetic inhibition of fks1 mutant glucan synthases for Candida albicans: implications for interpretive breakpoints” (Antimicrob Agents Chemother, 2009)
≈ marks a conversion by molar mass, not a printed value.

Legend:
Candida albicans [1] = experiment: Activity at Candida albicans 85 1,3-beta-D-glucan synthase subunit FKS1p C1934T mutant
Summary of the method: (§1)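 Product-entrapped 1,3-β-D-glucan synthase from cells grown in YPD at 37°C to early stationary phase. Wells held 50 mM HEPES pH 7.5, 10% glycerol, 1.5 mg/ml BSA, 25 mM KF, 1 mM EDTA, 25 μM GTP-γ-S, 1 μg enzyme and [3H]UDPG (0.015–2 mM). Reactions ran 60 min at 25°C. Vmax and Km came from Lineweaver-Burke plots, in triplicate.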

[2] = Inhibition of Candida albicans 149 1,3-beta-D-glucan synthase subunit FKS1p G1942T mutant
Summary of the method: (§2)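 Enzyme is product-entrapped 1,3-β-D-glucan synthase, enriched from membranes of each strain grown at 37°C with shaking in YPD broth to early stationary phase. Filtration polymerization assay uses [3H]UDPG, started by adding enzyme and run 60 min at 25°C. Echinocandins are added as serial dilutions, with 1% DMSO controls for anidulafungin. IC50 is from a variable-slope sigmoidal fit; values are triplicate arithmetic means.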

Candida albicans [3] = experiment: Antimicrobial activity against Candida albicans 122 harboring FKS1 C1946A mutant gene and FKS1 hotspot1 P649H mutant gene by M27-A3 method in presence of 50% human serum; assay type: functional
Summary of the method: (§3)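 Broth microdilution per CLSI M27-A3 in RPMI 1640, done in triplicate on three separate days. Each strain was tested with and without 50% human serum. C. krusei ATCC 6258 and C. parapsilosis ATCC 22019 served as QC strains. Arithmetic means are reported, and geometric means were used for comparison.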

Candida albicans [4] = experiment: Antimicrobial activity against Candida albicans 194 harboring FKS1 C1934T/G4082R mutant gene and FKS1 hotspot1 S645F mutant gene and FKS1 hotspot2 R1361R/H mutant gene by M27-A3 method in presence of 50% human serum; assay type: functional; summary of the method: as §3
Candida albicans [5] = experiment: Antimicrobial activity against Candida albicans 2762 harboring FKS1 T1922C mutant gene and FKS1 hotspot1 F641S mutant gene by M27-A3 method; assay type: functional; summary of the method: as §3
Candida albicans [6] = experiment: Antimicrobial activity against Candida albicans 205 harboring FKS1 T1933C mutant gene and FKS1 hotspot1 S645P mutant gene by M27-A3 method in presence of 50% human serum; assay type: functional; summary of the method: as §3
Candida albicans [7] = experiment: Activity at Candida albicans 149 1,3-beta-D-glucan synthase subunit FKS1p G1942T mutant; summary of the method: as §1
Candida albicans [8] = experiment: Antimicrobial activity against Candida albicans 121 harboring FKS1 G4082A mutant gene and FKS1 hotspot2 R1361H mutant gene by M27-A3 method in presence of 50% human serum; assay type: functional; summary of the method: as §3
Candida albicans [9] = experiment: Activity at Candida albicans 90 1,3-beta-D-glucan synthase subunit FKS1p G4082R mutant; summary of the method: as §1
Candida albicans [10] = experiment: Antimicrobial activity against Candida albicans 90 harboring FKS1 G4082R mutant gene and FKS1 hotspot2 R1361R/H mutant gene by M27-A3 method in presence of 50% human serum; assay type: functional; summary of the method: as §3
Candida albicans SC5314 = experiment: Activity at Candida albicans SC5314 1,3-beta-D-glucan synthase subunit FKS1p
Summary of the method: (§4)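 Glucan synthase from cells grown at 37°C with vigorous shaking to early stationary phase in YPD. Membrane enzyme enriched by product entrapment. Serial echinocandin dilutions; ANF controls held 1% DMSO. Reaction started by adding enzyme, run 60 min at 25°C in a filtration polymerization assay, stopped on ice. IC50 from a variable-slope sigmoidal fit; means of three repetitions on separate days.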

[11] = Inhibition of Candida albicans 119 1,3-beta-D-glucan synthase subunit FKS1p T1921C mutant
Summary of the method: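 Product-entrapped glucan synthase from YPD-grown cells (37°C, early stationary phase) in a filtration polymerization assay with [3H]UDPG. Echinocandin serial dilutions were added, with 1% DMSO in controls for anidulafungin. Reactions were started with enzyme, run 60 min at 25°C and stopped on ice. IC50 came from a variable-slope sigmoidal fit, in triplicate.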

[12] = Inhibition of Candida albicans 85 1,3-beta-D-glucan synthase subunit FKS1p C1934T mutant; summary of the method: as §2
Candida albicans [13] = experiment: Activity at Candida albicans 2762 1,3-beta-D-glucan synthase subunit FKS1p T1922C mutant; summary of the method: as §1
Candida albicans [14] = experiment: Activity at Candida albicans 1002 1,3-beta-D-glucan synthase subunit FKS1p; summary of the method: as §4
Candida albicans [15] = experiment: Antimicrobial activity against Candida albicans 149 harboring FKS1 G1942T mutant gene and FKS1 hotspot1 D648Y mutant gene by M27-A3 method; assay type: functional; summary of the method: as §3
[16] = Inhibition of Candida albicans 194 1,3-beta-D-glucan synthase subunit FKS1p C1934T/G4082R mutant; summary of the method: as §2
Candida albicans [17] = experiment: Antimicrobial activity against Candida albicans 119 harboring FKS1 T1921C mutant gene and FKS1 hotspot1 F641L mutant gene by M27-A3 method; assay type: functional; summary of the method: as §3
[18] = Inhibition of Candida albicans 90028 1,3-beta-D-glucan synthase subunit FKS1p; summary of the method: as §2
Candida albicans [19] = experiment: Antimicrobial activity against Candida albicans 89 harboring FKS1 C1934A mutant gene and FKS1 hotspot1 S645Y mutant gene by M27-A3 method; assay type: functional; summary of the method: as §3
Candida albicans [20] = experiment: Antimicrobial activity against Candida albicans 36082 by M27-A3 method in presence of 50% human serum; assay type: functional; summary of the method: as §3
[21] = Inhibition of Candida albicans 121 1,3-beta-D-glucan synthase subunit FKS1p G4082A mutant; summary of the method: as §2
Candida albicans [22] = experiment: Activity at Candida albicans 122 1,3-beta-D-glucan synthase subunit FKS1p C1946A mutant; summary of the method: as §1
Candida albicans [23] = experiment: Antimicrobial activity against Candida albicans 90028 by M27-A3 method in presence of 50% human serum; assay type: functional; summary of the method: as §3
Candida albicans [24] = experiment: Activity at Candida albicans A15-10 1,3-beta-D-glucan synthase subunit FKS1p T1933C mutant
Candida albicans [25] = experiment: Antimicrobial activity against Candida albicans 36082 by M27-A3 method; assay type: functional
Summary of the method: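 Broth microdilution per CLSI M27-A3 in RPMI 1640, with and without 50% human serum, in triplicate. C. krusei ATCC 6258 and C. parapsilosis ATCC 22019 served as quality-control strains. MIC reported as arithmetic mean of three repetitions on separate days.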

Candida albicans [26] = experiment: Antimicrobial activity against Candida albicans 85 harboring FKS1 C1934T mutant gene and FKS1 hotspot1 S645F mutant gene by M27-A3 method; assay type: functional; summary of the method: as §3
Candida albicans [27] = experiment: Antimicrobial activity against Candida albicans SC5314 by M27-A3 method in presence of 50% human serum; assay type: functional; summary of the method: as §3
Candida albicans [28] = experiment: Antimicrobial activity against Candida albicans A15 harboring FKS1 T1933Y mutant gene and FKS1 hotspot1 S645S/P mutant gene by M27-A3 method; assay type: functional; summary of the method: as §3
Candida albicans [29] = experiment: Activity at Candida albicans 205 1,3-beta-D-glucan synthase subunit FKS1p T1933C mutant; summary of the method: as §1

For `CC[C@H](C)C[C@H](C)CCCCCCCCC(=O)N[C@H]1C[C@@H](O)[C@@H](NCCN)NC(=O)[C@@H]2[C@@H](O)CCN2C(=O)[C@H]([C@H](O)CCN)NC(=O)[C@H]([C@H](O)[C@@H](O)c2ccc(O)cc2)NC(=O)[C@@H]2C[C@@H](O)CN2C(=O)[C@H]([C@@H](C)O)NC1=O` [CASPOFUNGIN], the Km (Candida albicans [1]) was 25 µM, the Vmax (Candida albicans [1]) was 1.83 nmol/min and the IC50 [2] was 0.06822 µg/mL (≈ 0.0624 µM). The Ki [2] was 0.2 µg/mL (≈ 0.183 µM), the MIC (Candida albicans [3]) was 4 µg/mL and the MIC (Candida albicans [4]) was 8 µg/mL. The MIC (Candida albicans [5]) was 3.33 µg/mL (≈ 3.05 µM), the MIC (Candida albicans [6]) was 8 µg/mL and the Km (Candida albicans [7]) was 32 µM. For the same compound, the Vmax (Candida albicans [7]) was 1.22 nmol/min, the MIC (Candida albicans [8]) was 8 µg/mL and the Km (Candida albicans [9]) was 31 µM. The Vmax (Candida albicans [9]) was 2.36 nmol/min, the MIC (Candida albicans [10]) was 4 µg/mL and the Km (Candida albicans SC5314) was 125 µM. The Vmax (Candida albicans SC5314) was 6.72 nmol/min, the IC50 [11] was 0.01003 µg/mL (≈ 0.00917 µM) and the Ki [11] was 0.00492 µg/mL (≈ 0.0045 µM). It also gave an IC50 [12] of 0.4591 µg/mL (≈ 0.42 µM), a Ki [12] of 0.51933 µg/mL (≈ 0.475 µM) and a Km (Candida albicans [13]) of 108 µM. The Vmax (Candida albicans [13]) was 3.57 nmol/min, the Km (Candida albicans [14]) was 122 µM and the Vmax (Candida albicans [14]) was 5.8 nmol/min. The MIC (Candida albicans [15]) was 2.67 µg/mL (≈ 2.44 µM), the IC50 [16] was 0.5307 µg/mL (≈ 0.485 µM) and the Ki [16] was 0.46689 µg/mL (≈ 0.427 µM). The MIC (Candida albicans [17]) was 2 µg/mL (≈ 1.83 µM), the IC50 [18] was 0.0005 µg/mL (≈ 0.000457 µM) and the Ki [18] was 0.00046 µg/mL (≈ 0.000421 µM). For the same compound, the MIC (Candida albicans [19]) was 8 µg/mL (≈ 7.32 µM), the MIC (Candida albicans [20]) was 0.25 µg/mL and the IC50 [21] was 0.03372 µg/mL (≈ 0.0308 µM). It also gave a Ki [21] of 0.308 µg/mL (≈ 0.282 µM), a Km (Candida albicans [22]) of 152 µM and a Vmax (Candida albicans [22]) of 1.95 nmol/min. It also gave an MIC (Candida albicans [23]) of 0.25 µg/mL, a Km (Candida albicans [24]) of 91 µM and a Vmax (Candida albicans [24]) of 3.26 nmol/min. For the same compound, the MIC (Candida albicans [25]) was 0.21 µg/mL (≈ 0.192 µM), the MIC (Candida albicans [26]) was 4 µg/mL (≈ 3.66 µM) and the MIC (Candida albicans [27]) was 0.5 µg/mL. It also gave an MIC (Candida albicans [28]) of 4 µg/mL (≈ 3.66 µM), a Km (Candida albicans [29]) of 116 µM and a Vmax (Candida albicans [29]) of 5.54 nmol/min.
